Experimental data taken from ChEMBL document CHEMBL2434863, “Synthesis and in vitro/in vivo antibacterial activity of oxazolidinones having thiocarbamate at C-5 on the A-ring and an amide- or urea-substituted [1,2,5]triazepane or [1,2,5]oxadiazepane as the C-ring” (Eur J Med Chem, 2013).

Legend:
[1] = tested on: Staphylococcus aureus; assay: Antibacterial activity against methicillin-resistant Staphylococcus aureus SR3637 infected in JCL/ICR mouse systemic infection model assessed as mortality administered as iv measured over 7 days; type: functional; conditions: 168 h
Procedure, shortened: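 Lethal systemic infection model in mice; test agents were given intravenously.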

[2] = tested on: Staphylococcus aureus; assay: Antibacterial activity against methicillin-resistant Staphylococcus aureus SR3637 assessed as growth inhibition by broth microdilution method; type: functional
[3] = tested on: Haemophilus influenzae; assay: Potency index, ratio of linezolid MIC to compound MIC for Haemophilus influenzae SR27914 clinical isolate; type: functional
[4] = tested on: Streptococcus pneumoniae; assay: Potency index, ratio of linezolid MIC to compound MIC for Streptococcus pneumoniae SR26207 clinical isolate; type: functional
[5] = tested on: Moraxella catarrhalis; assay: Potency index, ratio of linezolid MIC to compound MIC for Moraxella catarrhalis SR26840 clinical isolate; type: functional
[6] = tested on: Enterococcus faecium; assay: Potency index, ratio of linezolid MIC to compound MIC for Enterococcus faecium SR7940 clinical isolate; type: functional
[7] = tested on: Enterococcus faecalis; assay: Potency index, ratio of linezolid MIC to compound MIC for Enterococcus faecalis SR1004 clinical isolate; type: functional
[8] = tested on: Staphylococcus aureus; assay: Potency index, ratio of linezolid MIC to compound MIC for Staphylococcus aureus Smith; type: functional
[9] = tested on: Staphylococcus aureus; assay: Potency index, ratio of linezolid MIC to compound MIC for Staphylococcus aureus SR20549 clinical isolate; type: functional
[10] = tested on: Haemophilus influenzae; assay: Antibacterial activity against Haemophilus influenzae SR27914 clinical isolate assessed as growth inhibition by broth microdilution method; type: functional
[11] = tested on: Streptococcus pneumoniae; assay: Antibacterial activity against Streptococcus pneumoniae SR26207 clinical isolate assessed as growth inhibition by broth microdilution method; type: functional
[12] = tested on: Staphylococcus aureus; assay: Antibacterial activity against linezolid-resistant Staphylococcus aureus NRS271 assessed as growth inhibition by broth microdilution method; type: functional
[13] = tested on: Enterococcus faecalis; assay: Antibacterial activity against Enterococcus faecalis SR1004 clinical isolate assessed as growth inhibition by broth microdilution method; type: functional
[14] = tested on: Staphylococcus aureus; assay: Antibacterial activity against Staphylococcus aureus SR20549 clinical isolate assessed as growth inhibition by broth microdilution method; type: functional
[15] = tested on: Staphylococcus aureus; assay: Antibacterial activity against Staphylococcus aureus Smith assessed as growth inhibition by broth microdilution method; type: functional
[16] = tested on: Moraxella catarrhalis; assay: Antibacterial activity against Moraxella catarrhalis SR26840 clinical isolate assessed as growth inhibition by broth microdilution method; type: functional
[17] = tested on: Enterococcus faecium; assay: Antibacterial activity against Enterococcus faecium SR7940 clinical isolate assessed as growth inhibition by broth microdilution method; type: functional
[18] = molecular target: T1, MAO-B (Rattus norvegicus, UniProt P19643); assay: Inhibition of MAO-B in rat forebrain using [14C]PEA as substrate at 30 uM incubated for 20 mins prior to substrate addition measured after 10 mins by liquid scintillation counting analysis; type: tissue-based; conditions: probe [14C]PEA
T1 sequence (P19643 whole entry): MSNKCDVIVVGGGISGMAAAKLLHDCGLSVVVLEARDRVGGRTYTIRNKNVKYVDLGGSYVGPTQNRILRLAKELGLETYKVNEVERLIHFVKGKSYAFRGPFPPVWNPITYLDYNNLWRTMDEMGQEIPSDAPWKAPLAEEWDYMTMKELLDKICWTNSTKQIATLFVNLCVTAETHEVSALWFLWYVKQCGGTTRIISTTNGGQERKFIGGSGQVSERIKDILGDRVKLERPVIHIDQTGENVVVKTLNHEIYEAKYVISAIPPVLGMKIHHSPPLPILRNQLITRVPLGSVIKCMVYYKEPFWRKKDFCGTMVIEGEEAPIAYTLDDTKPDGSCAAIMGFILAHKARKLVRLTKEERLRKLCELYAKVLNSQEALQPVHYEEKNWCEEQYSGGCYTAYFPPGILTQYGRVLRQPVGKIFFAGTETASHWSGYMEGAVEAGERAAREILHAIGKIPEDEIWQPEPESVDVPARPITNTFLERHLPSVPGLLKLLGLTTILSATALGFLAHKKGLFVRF

[19] = molecular target: T2, MAO-A (Rattus norvegicus, UniProt P21396); assay: Inhibition of MAO-A in rat forebrain using [14C]5-HT as substrate at 30 uM incubated for 20 mins prior to substrate addition measured after 5 mins by liquid scintillation counting analysis; type: tissue-based; conditions: probe [14C]5-HT
T2 sequence (P21396 whole entry): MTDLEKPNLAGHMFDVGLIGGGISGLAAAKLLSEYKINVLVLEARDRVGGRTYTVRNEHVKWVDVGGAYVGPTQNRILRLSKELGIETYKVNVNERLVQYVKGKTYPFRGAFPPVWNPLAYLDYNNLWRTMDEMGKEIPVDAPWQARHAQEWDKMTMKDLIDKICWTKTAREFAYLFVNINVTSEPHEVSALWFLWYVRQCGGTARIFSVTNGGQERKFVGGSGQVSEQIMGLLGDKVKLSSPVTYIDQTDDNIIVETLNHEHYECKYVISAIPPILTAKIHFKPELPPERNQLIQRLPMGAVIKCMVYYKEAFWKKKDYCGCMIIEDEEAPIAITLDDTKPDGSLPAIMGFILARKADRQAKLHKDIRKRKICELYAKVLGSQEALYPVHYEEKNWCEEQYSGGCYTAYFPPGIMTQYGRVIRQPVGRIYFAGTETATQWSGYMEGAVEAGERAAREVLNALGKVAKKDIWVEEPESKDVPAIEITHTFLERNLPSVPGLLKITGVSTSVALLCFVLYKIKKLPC

[20] = molecular target: Cytochrome P450 3A4 (Homo sapiens, UniProt P08684); assay: Inhibition of CYP3A4 in human liver microsomes assessed as terfenadine hydroxylation after 20 mins by LC/MS/MS analysis; type: ADME, Microsome
[21] = molecular target: Cytochrome P450 2D6 (Homo sapiens, UniProt P10635); assay: Inhibition of CYP2D6 in human liver microsomes assessed as dextromethorphan O-demethylation after 20 mins by LC/MS/MS analysis; type: ADME, Microsome
[22] = molecular target: Cytochrome P450 2C9 (Homo sapiens, UniProt P11712); assay: Inhibition of CYP2C9 in human liver microsomes assessed as tolbutamide hydroxylation after 20 mins by LC/MS/MS analysis; type: ADME, Microsome
[23] = molecular target: T3, Cytochrome P450 1A2 (Homo sapiens, UniProt P05177); assay: Inhibition of CYP1A2 in human liver microsomes assessed as ethoxyresorufin O-deethylation after 20 mins by fluorescence plate reader analysis; type: ADME, Microsome
T3 sequence (P05177 whole entry): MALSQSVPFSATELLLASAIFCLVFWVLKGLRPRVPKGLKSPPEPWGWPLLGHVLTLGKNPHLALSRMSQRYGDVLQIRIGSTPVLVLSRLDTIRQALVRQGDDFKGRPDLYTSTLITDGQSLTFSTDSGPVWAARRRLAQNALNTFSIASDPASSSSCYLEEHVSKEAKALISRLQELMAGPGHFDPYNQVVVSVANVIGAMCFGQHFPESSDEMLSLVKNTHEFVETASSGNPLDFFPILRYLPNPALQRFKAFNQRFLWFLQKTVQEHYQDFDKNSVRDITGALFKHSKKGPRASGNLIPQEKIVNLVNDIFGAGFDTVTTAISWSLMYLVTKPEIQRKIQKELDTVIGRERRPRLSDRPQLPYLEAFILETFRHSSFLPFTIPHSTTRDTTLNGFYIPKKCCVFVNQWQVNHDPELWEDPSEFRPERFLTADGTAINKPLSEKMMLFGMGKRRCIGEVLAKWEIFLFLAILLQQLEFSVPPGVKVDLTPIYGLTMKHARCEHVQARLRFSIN

Chain of Cytochrome P450 2C9 (P11712 whole entry): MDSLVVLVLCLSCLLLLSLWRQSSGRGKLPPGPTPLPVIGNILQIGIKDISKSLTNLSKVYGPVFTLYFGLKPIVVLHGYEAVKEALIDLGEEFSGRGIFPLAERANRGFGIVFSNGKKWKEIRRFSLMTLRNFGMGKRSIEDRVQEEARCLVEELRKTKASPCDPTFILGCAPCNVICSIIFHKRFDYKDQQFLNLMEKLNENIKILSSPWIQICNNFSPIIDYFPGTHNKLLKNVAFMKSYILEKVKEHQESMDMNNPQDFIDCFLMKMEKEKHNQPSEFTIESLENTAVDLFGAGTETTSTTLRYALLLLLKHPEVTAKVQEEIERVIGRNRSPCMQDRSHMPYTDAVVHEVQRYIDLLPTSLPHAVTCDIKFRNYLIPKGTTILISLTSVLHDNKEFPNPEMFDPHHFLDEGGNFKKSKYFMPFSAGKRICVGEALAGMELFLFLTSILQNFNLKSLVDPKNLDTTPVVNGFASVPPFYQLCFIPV
Chain of Cytochrome P450 2D6 (P10635 whole entry): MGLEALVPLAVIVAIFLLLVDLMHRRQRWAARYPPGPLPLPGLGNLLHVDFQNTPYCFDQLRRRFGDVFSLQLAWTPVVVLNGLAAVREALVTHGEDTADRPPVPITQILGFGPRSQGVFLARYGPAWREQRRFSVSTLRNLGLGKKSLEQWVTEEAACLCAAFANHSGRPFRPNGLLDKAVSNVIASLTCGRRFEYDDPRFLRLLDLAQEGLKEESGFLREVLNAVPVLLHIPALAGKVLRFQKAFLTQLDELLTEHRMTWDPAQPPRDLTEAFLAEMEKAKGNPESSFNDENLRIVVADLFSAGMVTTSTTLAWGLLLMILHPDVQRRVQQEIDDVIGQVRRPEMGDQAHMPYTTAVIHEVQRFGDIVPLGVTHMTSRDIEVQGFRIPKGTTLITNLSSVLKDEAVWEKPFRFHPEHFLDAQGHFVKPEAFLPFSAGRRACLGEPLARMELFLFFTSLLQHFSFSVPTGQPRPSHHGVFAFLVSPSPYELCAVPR
Chain of Cytochrome P450 3A4 (P08684 whole entry): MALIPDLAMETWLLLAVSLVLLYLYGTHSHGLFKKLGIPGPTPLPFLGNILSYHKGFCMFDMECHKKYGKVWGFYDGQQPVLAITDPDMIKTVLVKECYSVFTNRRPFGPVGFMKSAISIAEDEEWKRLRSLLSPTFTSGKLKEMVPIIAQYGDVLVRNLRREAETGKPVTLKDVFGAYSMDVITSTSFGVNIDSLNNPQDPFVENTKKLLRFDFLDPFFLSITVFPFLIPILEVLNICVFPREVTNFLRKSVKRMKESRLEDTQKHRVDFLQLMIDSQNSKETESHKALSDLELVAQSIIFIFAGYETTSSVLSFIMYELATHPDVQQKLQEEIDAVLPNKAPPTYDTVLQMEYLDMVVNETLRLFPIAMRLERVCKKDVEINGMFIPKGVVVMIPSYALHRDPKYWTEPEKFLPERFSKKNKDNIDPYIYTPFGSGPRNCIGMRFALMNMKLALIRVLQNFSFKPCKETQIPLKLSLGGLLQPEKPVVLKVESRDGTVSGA

Row | SMILES | ED50 [1] [mg/kg] | MIC [2] [µg/mL] | Ratio [3] | Ratio [4] | Ratio [5] | Ratio [6] | Ratio [7] | Ratio [8] | Ratio [9] | MIC [10] [µg/mL] | MIC [11] [µg/mL] | MIC [12] [µg/mL] | MIC [13] [µg/mL] | MIC [14] [µg/mL] | MIC [15] [µg/mL] | MIC [16] [µg/mL] | MIC [17] [µg/mL] | further results
1 | COC(=S)NC[C@H]1CN(c2cc(F)c(N3CCNN(C(N)=O)CC3)c(F)c2)C(=O)O1 | 1.23 | 0.25 | 4 | 4 | 4 | 4 | 4 | 4 | 4 | 16 | ≤ 0.063 | 2 | 0.5 | 0.25 | 0.25 | 0.5 | 0.125 | –
2 | CC(=S)NC[C@H]1CN(c2ccc(N3CCNN(C(N)=O)CC3)c(F)c2)C(=O)O1 | – | – | 4 | 4 | 4 | 4 | 4 | 4 | 4 | 4 | 0.063 | 8 | 0.5 | 0.25 | 0.25 | 4 | 0.5 | –
3 | CNC(=O)N1CCN(c2ccc(N3C[C@H](CNC(=S)OC)OC3=O)cc2F)CCN1 | 0.86 | 0.5 | – | – | – | – | – | – | – | 16 | 0.25 | 8 | 0.5 | 0.25 | 0.5 | 2 | 0.25 | inhibition at 10 min, 30 µM [18]: 3.1%; inhibition at 5 min, 30 µM [19]: 3.4%; IC50 [20]: > 20 µM; IC50 [21]: > 20 µM; IC50 [22]: > 20 µM; IC50 [23]: > 20 µM
4 | COC(=S)NC[C@H]1CN(c2ccc(N3CCNN(C(N)=O)CC3)c(F)c2)C(=O)O1 | – | – | 4 | 4 | 4 | 4 | 4 | 4 | 4 | 4 | ≤ 0.063 | 4 | 0.25 | 0.25 | 0.25 | 2 | 0.125 | –
5 | CC(=S)NC[C@H]1CN(c2cc(F)c(N3CCNN(C(N)=O)CC3)c(F)c2)C(=O)O1 | – | – | 4 | 4 | 4 | 4 | 4 | 4 | 4 | 4 | 0.063 | 4 | 0.25 | 0.125 | 0.25 | 1 | 0.25 | –
6 | O=CN1CCN(c2c(F)cc(N3C[C@H](Cn4ccnn4)OC3=O)cc2F)CCN1 | 2.5 | 0.25 | 4 | 4 | 4 | 4 | 4 | 4 | 4 | 8 | ≤ 0.063 | 16 | 1 | 0.25 | 1 | 8 | 1 | –
7 | CC(=O)NC[C@H]1CN(c2ccc(N3CCOCC3)c(F)c2)C(=O)O1 [LINEZOLID] | – | – | – | – | – | – | – | – | – | 16 | – | 32 | – | – | – | 8 | 2 | inhibition (INH) ([20]; human, microsomes, 20 min): Active; inhibition (INH) ([21]; human, microsomes, 20 min): Active; inhibition (INH) ([22]; human, microsomes, 20 min): Active; inhibition (INH) ([23]; human, microsomes, 20 min): Active
8 | CC(=O)NC[C@H]1CN(c2ccc(-c3ccc(N4CCNOCC4)nc3)c(F)c2)C(=O)O1 | – | – | 2 | 2 | 2 | 2 | 2 | 2 | 2 | 16 | 0.125 | 8 | 1 | 1 | 2 | 16 | 1 | –
9 | COC(=S)NC[C@H]1CN(c2cc(F)c(N3CCON(C(N)=O)CC3)c(F)c2)C(=O)O1 | – | – | 4 | 4 | 4 | 4 | 4 | 4 | 4 | 8 | ≤ 0.063 | 2 | 0.25 | 0.25 | 0.25 | 1 | 0.125 | –
10 | O=CN1CCN(c2c(F)cc(N3C[C@H](CNc4ccon4)OC3=O)cc2F)CCN1 | – | – | 4 | 4 | 4 | 4 | 4 | 4 | 4 | 16 | 0.25 | 16 | 1 | 0.5 | 1 | 8 | 1 | –
11 | O=C1O[C@@H](Cn2ccnn2)CN1c1ccc(-c2ccc(N3CCNOCC3)nc2)c(F)c1 | – | – | 2 | 2 | 2 | 2 | 2 | 2 | 2 | 32 | 0.25 | 8 | 2 | 1 | 2 | 8 | 1 | –
12 | COC(=S)NC[C@H]1CN(c2ccc(N3CCNN(C=O)CC3)c(F)c2)C(=O)O1 | 2.95 | 0.25 | 4 | 4 | 4 | 4 | 4 | 4 | 4 | 4 | 0.063 | 4 | 0.25 | 0.25 | 0.25 | 2 | 0.25 | –
